Laboratory results reported in ChEMBL document CHEMBL3120154, “2-[N-Alkyl(R-phenyl)-aminomethyl]-3-phenyl-7-trifluoromethylquinoxalines as anticancer agents inhibitors of folate enzymes” (Eur J Med Chem, 2014).
Calls of active or inactive are those of the source. No cut-off for these calls is given here.

What was measured:
MCF7 [1] = assay: Cytotoxicity against human MCF7 cells assessed as cell growth at 10^-5 M after 48 hrs by alamar blue assay relative to untreated control; type: functional; conditions: MCF7, 48 h, read-out: Activity
How it was run: (§1)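 Three-cell-line prescreen. Each line was inoculated and preincubated on a microtiter plate, then the agent was added at a single concentration (10^-4 or 10^-5 M) and incubated 48 h. Endpoint was measured with alamar blue, and growth is reported as a percentage of untreated control cells.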

Dihydrofolate reductase = molecular target: T1, Dihydrofolate reductase (Homo sapiens, UniProt P00374); assay: Competitive inhibition of human dihydrofolate reductase by spectrophotometry
T1 sequence (P00374 whole entry): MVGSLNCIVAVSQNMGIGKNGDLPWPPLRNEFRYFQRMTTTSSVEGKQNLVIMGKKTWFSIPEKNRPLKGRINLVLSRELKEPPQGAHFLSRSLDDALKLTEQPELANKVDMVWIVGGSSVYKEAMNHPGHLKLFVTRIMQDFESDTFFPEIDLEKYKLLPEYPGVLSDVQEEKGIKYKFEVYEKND

NCI-H460 [2] = assay: Cytotoxicity against human NCI-H460 cells assessed as cell growth at 10^-5 M after 48 hrs by alamar blue assay relative to untreated control; type: functional; conditions: NCI-H460, 48 h, read-out: Activity; how it was run: as §1
SF-268 [3] = assay: Cytotoxicity against human SF268 cells assessed as cell growth at 10^-5 M after 48 hrs by alamar blue assay relative to untreated control; type: functional; conditions: SF-268, 48 h, read-out: Activity
How it was run: (§2)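 Three-cell-line prescreen at NCI. Each line was seeded and pre-incubated, then given a single concentration (10^-4 or 10^-5 M) and incubated for 48 h. The end-point was alamar blue. The value is percent growth of treated cells versus untreated control cells, with negative numbers indicating cell kill.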

MCF7 [4] = assay: Cytotoxicity against human MCF7 cells assessed as cell growth at 10^-4 M after 48 hrs by alamar blue assay relative to untreated control; type: functional; conditions: MCF7, 48 h, read-out: Activity; how it was run: as §1
NCI-H460 [5] = assay: Cytotoxicity against human NCI-H460 cells assessed as cell growth at 10^-4 M after 48 hrs by alamar blue assay relative to untreated control; type: functional; conditions: NCI-H460, 48 h, read-out: Activity; how it was run: as §1
SF-268 [6] = assay: Cytotoxicity against human SF268 cells assessed as cell growth at 10^-4 M after 48 hrs by alamar blue assay relative to untreated control; type: functional; conditions: SF-268, 48 h, read-out: Activity; how it was run: as §2
[7] = molecular target: Dihydrofolate reductase (Homo sapiens) (UniProt P00374); assay: Competitive inhibition of human dihydrofolate reductase at 10 uM by spectrophotometry
Thymidylate synthase = Thymidylate synthase (Homo sapiens, UniProt P04818); assay: Competitive inhibition of human thymidylate synthase by spectrophotometry

| SMILES | growth at 10 µM (MCF7 [1]) | Ki (Dihydrofolate reductase) | growth at 10 µM (NCI-H460 [2]) | growth at 10 µM (SF-268 [3]) | growth at 100 µM (MCF7 [4]) | growth at 100 µM (NCI-H460 [5]) | growth at 100 µM (SF-268 [6]) | inhibition [7] | Ki (Thymidylate synthase) |
| --- | --- | --- | --- | --- | --- | --- | --- | --- | --- |
| CN(Cc1nc2cc(C(F)(F)F)ccc2nc1-c1ccccc1)c1ccc(Cl)cc1 | 109% | 5 µM | 118% | 108% |  |  |  |  |  |
| CN(Cc1nc2cc(C(F)(F)F)ccc2nc1-c1ccccc1)c1ccc(OC(F)(F)F)cc1 |  | 3 µM |  |  |  |  |  |  |  |
| COc1ccc(N(C)Cc2nc3cc(C(F)(F)F)ccc3nc2-c2ccccc2)cc1OC |  | 8 µM |  |  | 54% | 88% | 103% |  |  |
| CCN(Cc1nc2cc(C(F)(F)F)ccc2nc1-c1ccccc1)c1ccc(F)c(F)c1 | 73% | 5 µM | 81% | 94% |  |  |  |  |  |
| CCN(Cc1nc2cc(C(F)(F)F)ccc2nc1-c1ccccc1)c1ccc(OC(F)(F)F)cc1 |  | 5 µM |  |  | 61% | 83% | 85% |  |  |
| Cc1ccc(N(C)Cc2nc3cc(C(F)(F)F)ccc3nc2-c2ccccc2)cc1 | 115% | 11 µM | 116% | 121% |  |  |  |  |  |
| C#CCN(Cc1nc2cc(C(F)(F)F)ccc2nc1-c1ccccc1)c1ccc(Cl)cc1 |  | 4 µM |  |  | 67% | 85% | 84% |  |  |
| COc1ccc(N(C)Cc2nc3cc(C(F)(F)F)ccc3nc2-c2ccccc2)cc1 |  | 3 µM |  |  | 105% | 125% | 107% |  |  |
| CCOC(=O)Cc1ccc(N(C)Cc2nc3cc(C(F)(F)F)ccc3nc2-c2ccccc2)cc1 |  |  |  |  | 105% | 125% | 107% | inactive |  |
| CN(Cc1nc2cc(C(F)(F)F)ccc2nc1-c1ccccc1)c1ccc(F)c(F)c1 | 114% | 4 µM | 88% | 97% |  |  |  |  | 0.27 µM |
| CCN(Cc1nc2cc(C(F)(F)F)ccc2nc1-c1ccccc1)c1ccc(F)cc1 | 103% | 3 µM | 92% | 102% |  |  |  |  |  |
| C#CCN(Cc1nc2cc(C(F)(F)F)ccc2nc1-c1ccccc1)c1ccc(OC)c(OC)c1 |  | 3 µM |  |  | 119% | 80% | 109% |  |  |
| CCOC(=O)CC[C@H](NC(=O)c1ccc(N(CC)Cc2nc3cc(C(F)(F)F)ccc3nc2-c2ccccc2)cc1)C(=O)OCC |  | 4 µM |  |  |  |  |  |  |  |
| CCN(Cc1nc2cc(C(F)(F)F)ccc2nc1-c1ccccc1)c1ccc(Cl)cc1 |  | 3 µM |  |  | 46% | 68% | 81% |  |  |
| C#CCN(Cc1nc2cc(C(F)(F)F)ccc2nc1-c1ccccc1)c1cc(OC)c(OC)c(OC)c1 |  | 4 µM |  |  | 64% | 104% | 102% |  | 5 µM |
| C#CCN(Cc1nc2cc(C(F)(F)F)ccc2nc1-c1ccccc1)c1ccc(OC)cc1 |  | 3 µM |  |  | 82% | 98% | 103% |  |  |
| CCN(Cc1nc2cc(C(F)(F)F)ccc2nc1-c1ccccc1)c1cc(OC)c(OC)c(OC)c1 |  | 6 µM |  |  |  |  |  |  |  |
| C#CCN(Cc1nc2cc(C(F)(F)F)ccc2nc1-c1ccccc1)c1ccccc1Cl |  | 2 µM |  |  | 102% | 101% | 87% |  |  |
| CCN(Cc1nc2cc(C(F)(F)F)ccc2nc1-c1ccccc1)c1ccc(C)cc1 |  | 4 µM |  |  |  |  |  |  |  |
| COc1cc(N(C)Cc2nc3cc(C(F)(F)F)ccc3nc2-c2ccccc2)cc(OC)c1OC |  | 5 µM |  |  | 61% | 77% | 97% |  |  |
| CCN(Cc1nc2cc(C(F)(F)F)ccc2nc1-c1ccccc1)c1ccc(OC)cc1 |  | 7 µM |  |  | 54% | 63% | 89% |  |  |
| CCOC(=O)CC[C@H](NC(=O)c1ccc(N(C)Cc2nc3cc(C(F)(F)F)ccc3nc2-c2ccccc2)cc1)C(=O)OCC |  | 0.2 µM |  |  |  |  |  |  |  |
| C#CCN(Cc1nc2cc(C(F)(F)F)ccc2nc1-c1ccccc1)c1ccc(CC(=O)OCC)cc1 |  | 3 µM |  |  | 106% | 115% | 111% |  |  |
| C#CCN(Cc1nc2cc(C(F)(F)F)ccc2nc1-c1ccccc1)c1ccc(C(F)(F)F)cc1F |  |  |  |  | 87% | 61% | 110% |  |  |
| CCOC(=O)Cc1ccc(N(CC)Cc2nc3cc(C(F)(F)F)ccc3nc2-c2ccccc2)cc1 |  | 3 µM |  |  |  |  |  |  |  |
| CN(Cc1nc2cc(C(F)(F)F)ccc2nc1-c1ccccc1)c1ccc(F)cc1 |  | 5 µM |  |  | 180% | 119% | 125% |  |  |
